Test results: ChEMBL document CHEMBL3616441, “Discovery of a Selective and CNS Penetrant Negative Allosteric Modulator of Metabotropic Glutamate Receptor Subtype 3 with Antidepressant and Anxiolytic Activity in Rodents” (J Med Chem, 2015)
The source made the active and inactive calls. The calls are words filed in the database; no cut-off is given here.

Tests used:
[1] = target: Metabotropic glutamate receptor 3 (Rattus norvegicus) (UniProt P31422); test: Negative allosteric modulation of rat mGlu3 receptor assessed as amplitude response at 30 uM relative to glutamate
Outline: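 Calcium mobilization in cell line stably expressing rat mGlu3 with promiscuous Gα15; fluorescence read-out; amplitude of glutamate response with 30 μM test compound expressed as percentage of maximal response (100 μM glutamate); average of n = 3.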

[2] = target: Metabotropic glutamate receptor 3 (Rattus norvegicus, UniProt P31422); test: Negative allosteric modulation of rat mGlu3 receptor assessed as calcium mobilization by cell based fluorescence assay; format: functional
Outline: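 Cell line stably expressing rat mGlu3 with the promiscuous G-protein Gα15. Calcium mobilization with fluorescence read-out, inhibition of the glutamate response. Full concentration-response curves, top concentration 30 μM. % Glu Max is the response with 30 μM test compound as a percentage of the maximal response to 100 μM glutamate. Values averaged over n-3.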

[3] = Half life in rat at 0.2 mg/kg, iv administered as cassette dose; format: ADME, organism-based; conditions: in vivo
Plasma = test: Fraction unbound in rat plasma; format: ADME, cell-free
Brain = test: Fraction unbound in rat brain; format: ADME, tissue-based
[4] = Plasma clearance in rat at 0.2 mg/kg, iv administered as cassette dose; format: ADME, organism-based
[5] = Volume of distribution at steady state in rat at 0.2 mg/kg, iv administered as cassette dose; format: ADME, organism-based; conditions: in vivo, read-out: Vdss
[6] = target: Metabotropic glutamate receptor 5 (Rattus norvegicus, UniProt P31424); test: Modulation of rat mGlu5 receptor assessed as calcium mobilization by cell based fluorescence assay; format: functional
Outline: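 Calcium mobilization assay with fluorescence read-out in cells expressing mGlu5; full concentration-response curves; % Glu Max is the amplitude of response with 30 μM test compound as a percentage of the maximal response to 100 μM glutamate; values averaged over n-3.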

[7] = target: Metabotropic glutamate receptor 5 (Rattus norvegicus) (UniProt P31424); test: Negative allosteric modulation of rat mGlu5 receptor assessed as calcium mobilization by cell based fluorescence assay; format: functional
[8] = target: Metabotropic glutamate receptor 5 (Rattus norvegicus) (UniProt P31424); test: Modulation of rat mGlu5 receptor assessed as assessed as calcium mobilization at 30 uM by cell based fluorescence assay; format: functional
[9] = target: Metabotropic glutamate receptor 5 (Rattus norvegicus) (UniProt P31424); test: Positive allosteric modulation of rat mGlu5 receptor assessed as calcium mobilization by cell based fluorescence assay; format: functional

Metabotropic glutamate receptor 5, sequence (P31424 whole entry): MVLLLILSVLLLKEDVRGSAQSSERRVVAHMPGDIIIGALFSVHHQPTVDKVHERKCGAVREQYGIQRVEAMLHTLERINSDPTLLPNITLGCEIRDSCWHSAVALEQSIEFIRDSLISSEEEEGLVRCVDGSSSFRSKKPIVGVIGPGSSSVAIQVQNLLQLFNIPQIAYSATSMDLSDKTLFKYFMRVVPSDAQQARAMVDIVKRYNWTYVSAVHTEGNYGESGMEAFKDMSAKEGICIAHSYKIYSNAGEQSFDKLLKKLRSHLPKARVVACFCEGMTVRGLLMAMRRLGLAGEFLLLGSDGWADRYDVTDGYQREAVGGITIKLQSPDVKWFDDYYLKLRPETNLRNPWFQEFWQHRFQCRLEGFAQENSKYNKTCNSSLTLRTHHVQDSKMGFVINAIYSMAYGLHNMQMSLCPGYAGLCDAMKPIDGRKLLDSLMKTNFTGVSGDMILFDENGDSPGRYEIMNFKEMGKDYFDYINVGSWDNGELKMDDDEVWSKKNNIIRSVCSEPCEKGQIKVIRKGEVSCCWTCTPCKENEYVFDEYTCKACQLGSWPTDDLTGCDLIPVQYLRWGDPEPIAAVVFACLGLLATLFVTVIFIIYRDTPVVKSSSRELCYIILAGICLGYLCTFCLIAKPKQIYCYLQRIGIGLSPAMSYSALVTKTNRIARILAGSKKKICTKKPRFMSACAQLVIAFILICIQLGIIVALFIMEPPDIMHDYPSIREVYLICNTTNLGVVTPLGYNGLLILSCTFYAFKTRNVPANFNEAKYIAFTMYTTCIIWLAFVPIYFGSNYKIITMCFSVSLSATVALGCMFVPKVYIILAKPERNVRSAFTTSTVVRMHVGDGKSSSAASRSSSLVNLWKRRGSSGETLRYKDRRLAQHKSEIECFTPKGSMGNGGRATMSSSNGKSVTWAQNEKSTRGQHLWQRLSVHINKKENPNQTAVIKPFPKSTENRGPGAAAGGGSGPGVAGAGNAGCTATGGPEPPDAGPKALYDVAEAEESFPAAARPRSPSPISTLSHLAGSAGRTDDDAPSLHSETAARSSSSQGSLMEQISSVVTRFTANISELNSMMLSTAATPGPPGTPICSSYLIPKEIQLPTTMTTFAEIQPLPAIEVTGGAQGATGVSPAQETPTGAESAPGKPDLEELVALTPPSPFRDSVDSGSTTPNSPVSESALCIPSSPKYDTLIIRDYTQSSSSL
Metabotropic glutamate receptor 5 (Rattus norvegicus), sequence (P31424 21-1203 limits assumed): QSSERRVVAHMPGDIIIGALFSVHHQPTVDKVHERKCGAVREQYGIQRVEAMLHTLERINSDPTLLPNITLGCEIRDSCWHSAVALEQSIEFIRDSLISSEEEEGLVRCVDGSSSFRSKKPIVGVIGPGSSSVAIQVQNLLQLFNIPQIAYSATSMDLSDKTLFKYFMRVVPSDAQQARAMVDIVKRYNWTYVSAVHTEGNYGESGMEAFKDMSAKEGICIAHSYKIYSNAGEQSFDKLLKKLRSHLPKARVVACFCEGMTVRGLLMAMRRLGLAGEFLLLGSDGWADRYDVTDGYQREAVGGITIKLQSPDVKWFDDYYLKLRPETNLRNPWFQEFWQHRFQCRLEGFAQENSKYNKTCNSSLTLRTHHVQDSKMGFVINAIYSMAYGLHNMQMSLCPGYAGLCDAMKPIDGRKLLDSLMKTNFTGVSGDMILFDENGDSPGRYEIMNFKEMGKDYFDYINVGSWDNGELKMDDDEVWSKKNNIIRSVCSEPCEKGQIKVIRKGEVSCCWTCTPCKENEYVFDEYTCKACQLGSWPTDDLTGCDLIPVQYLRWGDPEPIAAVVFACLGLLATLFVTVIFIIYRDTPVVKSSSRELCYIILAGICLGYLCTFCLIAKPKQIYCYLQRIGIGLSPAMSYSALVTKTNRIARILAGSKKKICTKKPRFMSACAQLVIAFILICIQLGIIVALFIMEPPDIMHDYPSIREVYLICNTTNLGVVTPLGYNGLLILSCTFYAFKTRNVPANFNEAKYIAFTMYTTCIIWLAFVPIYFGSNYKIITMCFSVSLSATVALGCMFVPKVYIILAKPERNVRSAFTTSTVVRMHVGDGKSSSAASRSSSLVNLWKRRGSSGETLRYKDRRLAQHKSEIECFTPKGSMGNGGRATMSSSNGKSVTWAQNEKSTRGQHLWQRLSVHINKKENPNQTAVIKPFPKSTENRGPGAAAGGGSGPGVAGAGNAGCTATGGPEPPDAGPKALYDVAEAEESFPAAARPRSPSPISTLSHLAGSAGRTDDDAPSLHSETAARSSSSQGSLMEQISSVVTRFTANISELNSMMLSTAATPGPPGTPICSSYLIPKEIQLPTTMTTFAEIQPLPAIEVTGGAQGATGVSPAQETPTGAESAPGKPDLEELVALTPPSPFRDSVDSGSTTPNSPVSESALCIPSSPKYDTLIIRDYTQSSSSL
Metabotropic glutamate receptor 3 (Rattus norvegicus), sequence (P31422 23-879 limits assumed): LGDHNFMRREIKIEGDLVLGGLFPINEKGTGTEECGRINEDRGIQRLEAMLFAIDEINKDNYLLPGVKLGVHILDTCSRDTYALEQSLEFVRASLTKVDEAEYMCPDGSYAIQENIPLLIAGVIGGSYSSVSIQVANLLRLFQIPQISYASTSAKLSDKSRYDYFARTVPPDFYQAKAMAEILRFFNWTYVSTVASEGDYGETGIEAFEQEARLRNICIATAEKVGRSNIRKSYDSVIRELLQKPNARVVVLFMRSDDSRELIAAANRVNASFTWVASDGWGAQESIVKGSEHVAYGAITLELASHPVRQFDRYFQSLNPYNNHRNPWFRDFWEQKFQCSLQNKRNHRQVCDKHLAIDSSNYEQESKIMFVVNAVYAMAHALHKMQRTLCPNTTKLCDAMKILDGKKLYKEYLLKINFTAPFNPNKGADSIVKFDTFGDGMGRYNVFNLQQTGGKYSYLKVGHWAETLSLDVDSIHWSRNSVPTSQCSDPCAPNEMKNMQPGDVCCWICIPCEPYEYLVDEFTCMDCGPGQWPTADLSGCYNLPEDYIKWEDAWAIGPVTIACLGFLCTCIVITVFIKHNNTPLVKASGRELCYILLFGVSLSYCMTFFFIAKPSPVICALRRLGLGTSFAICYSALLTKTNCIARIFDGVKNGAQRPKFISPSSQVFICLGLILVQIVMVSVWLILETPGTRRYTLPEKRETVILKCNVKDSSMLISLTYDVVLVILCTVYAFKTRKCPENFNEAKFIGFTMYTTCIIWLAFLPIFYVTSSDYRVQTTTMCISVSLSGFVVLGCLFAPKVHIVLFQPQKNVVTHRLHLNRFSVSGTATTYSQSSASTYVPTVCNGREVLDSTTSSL
Metabotropic glutamate receptor 3, sequence (P31422 whole entry): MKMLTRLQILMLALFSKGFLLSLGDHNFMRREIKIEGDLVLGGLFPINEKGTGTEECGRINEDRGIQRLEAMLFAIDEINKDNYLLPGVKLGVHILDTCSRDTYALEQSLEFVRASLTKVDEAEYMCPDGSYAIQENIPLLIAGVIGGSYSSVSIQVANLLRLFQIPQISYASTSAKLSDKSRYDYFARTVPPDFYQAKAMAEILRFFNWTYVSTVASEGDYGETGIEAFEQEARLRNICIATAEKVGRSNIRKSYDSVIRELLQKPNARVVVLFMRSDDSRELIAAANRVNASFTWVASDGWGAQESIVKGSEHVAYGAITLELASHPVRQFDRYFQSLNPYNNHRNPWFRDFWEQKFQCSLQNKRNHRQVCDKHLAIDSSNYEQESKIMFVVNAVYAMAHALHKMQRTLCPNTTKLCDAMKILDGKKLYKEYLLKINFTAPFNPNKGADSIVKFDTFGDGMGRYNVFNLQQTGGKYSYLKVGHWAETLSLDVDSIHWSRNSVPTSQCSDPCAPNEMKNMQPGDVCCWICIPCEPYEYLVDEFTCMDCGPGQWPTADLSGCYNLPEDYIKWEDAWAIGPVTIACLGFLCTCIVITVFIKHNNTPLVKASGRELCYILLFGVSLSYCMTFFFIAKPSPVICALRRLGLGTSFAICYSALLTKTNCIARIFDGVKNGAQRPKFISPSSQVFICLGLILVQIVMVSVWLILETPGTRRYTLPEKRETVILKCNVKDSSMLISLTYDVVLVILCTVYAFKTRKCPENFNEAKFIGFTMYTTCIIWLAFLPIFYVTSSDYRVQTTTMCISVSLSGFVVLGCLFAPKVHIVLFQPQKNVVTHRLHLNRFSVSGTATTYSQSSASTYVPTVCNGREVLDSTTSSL

Row | Compound | Activity [1] | IC50 [2] | half-life [3] | Fu (Plasma) | Fu (Brain) | clearance [4] | Vd [5] | EC50 [6] | Activity [7] | Activity [8] | Activity [9]
1 | C[C@@H]1CN(c2cncc(C#N)c2)C(=O)c2cc(COc3ccc(Cl)cn3)nn21 | 1.08% | 605 nM | 0.983 h | 0.078 | 0.033 | 22 mL/min/kg | 1.4 L/kg | > 30000 nM |  |  | 
2 | C[C@@H]1CN(c2cncc(F)c2)C(=O)c2cc(COc3ccc(Cl)cn3)nn21 | 1.85% | 481 nM | 0.5 h | 0.092 |  | 50 mL/min/kg | 1.9 L/kg | > 30000 nM |  |  | 
3 | CCOc1ccc(OCc2cc3n(n2)[C@H](C)CN(c2ccc(F)cc2)C3=O)cc1 | 3.39% | 1160 nM | 0.533 h | 0.005 |  | 82 mL/min/kg | 2.2 L/kg | > 30000 nM |  |  | 
4 | C[C@@H]1CN(c2cccc(F)c2F)C(=O)c2cc(COc3ccc(F)cn3)nn21 | 2.15% | 184 nM |  | 0.092 |  |  |  | 2110 nM | Active | 21% | 
5 | C[C@@H]1CN(c2ccccn2)C(=O)c2cc(COc3ccc(Cl)cn3)nn21 | 1.07% | 328 nM |  | 0.051 |  |  |  | > 30000 nM |  |  | 
6 | Cc1ccccc1N1C[C@@H](C)n2nc(COc3ccc(F)cn3)cc2C1=O | 1.72% | 346 nM |  |  |  |  |  | > 10000 nM | Active | 35.8% | 
7 | C[C@@H]1CN(c2ccc(F)cc2)C(=O)c2cc(COc3ccc(F)cc3)nn21 | 2.09% | 462 nM | 1.58 h | 0.06 |  | 40 mL/min/kg | 3.5 L/kg | 92 nM |  | 87% | Active
8 | Cc1cccc(N2C[C@@H](C)n3nc(COc4ccc(F)cn4)cc3C2=O)c1 | 1.93% | 216 nM |  | 0.051 |  |  |  | > 10000 nM | Active | 36.6% | 
9 | C[C@@H]1CN(c2ccc(F)cn2)C(=O)c2cc(COc3ccc(F)cn3)nn21 | 1.31% | 349 nM |  |  |  |  |  | 9740 nM | Active | 7% | 
10 | C[C@@H]1CN(c2cccc(F)c2)C(=O)c2cc(COc3ccc(F)cn3)nn21 | 1.44% | 192 nM |  | 0.094 |  |  |  | 2720 nM | Active | 9.71% | 
11 | Cc1cccc(OCc2cc3n(n2)[C@H](C)CN(c2ccc(F)cc2)C3=O)n1 | 1.12% | 2370 nM |  |  |  |  |  | 2250 nM | Active | 2.47% | 
12 | C[C@@H]1CN(c2ccc(F)cc2)C(=O)c2cc(COc3cccc(Cl)c3)nn21 | 1.96% | 1620 nM |  |  |  |  |  | > 10000 nM | Active | 32.8% | 
13 | C[C@@H]1CN(c2cc(F)cc(C#N)c2)C(=O)c2cc(COc3ccc(Cl)cn3)nn21 | 1.92% | 315 nM | 3.23 h | 0.045 | 0.032 | 13 mL/min/kg | 2.2 L/kg | 1040 nM |  | 28% | Active
14 | C[C@@H]1CN(c2cccnc2)C(=O)c2cc(COc3ccc(Cl)cn3)nn21 | 1.73% | 608 nM | 0.35 h | 0.118 |  | 50 mL/min/kg | 1.2 L/kg | > 30000 nM |  |  | 
15 | C[C@@H]1CN(c2ccc(F)cc2)C(=O)c2cc(COc3ccc(F)cn3)nn21 | 1.71% | 539 nM | 1.47 h | 0.135 |  | 82 mL/min/kg | 6.6 L/kg | > 10000 nM | Active | 46.5% | 
16 | C[C@@H]1CN(c2cccnc2)C(=O)c2cc(COc3ccc(F)cn3)nn21 | 0.64% | 436 nM |  |  |  |  |  | > 10000 nM | Active | 46.3% | 
17 | COc1cccc(N2C[C@@H](C)n3nc(COc4ccc(F)cn4)cc3C2=O)c1 | 1.02% | 198 nM |  |  |  |  |  | > 10000 nM | Active | 59.7% | 
18 | COc1ccccc1N1C[C@@H](C)n2nc(COc3ccc(F)cn3)cc2C1=O | 1.49% | 339 nM |  |  |  |  |  | 301 nM | Active | 3.28% | 
19 | C[C@@H]1CN(c2ccc(F)cc2)C(=O)c2cc(COc3cc(C(F)(F)F)ccn3)nn21 | 1.62% | 1670 nM |  |  |  |  |  | > 10000 nM | Active | 12.9% | 
20 | C[C@@H]1CN(c2cccc(Cl)c2)C(=O)c2cc(COc3ccc(F)cn3)nn21 | 2.3% | 145 nM |  | 0.034 |  |  |  | 1850 nM | Active | 19.2% | 
21 | C[C@@H]1CN(c2c(F)cccc2F)C(=O)c2cc(COc3ccc(F)cn3)nn21 | 1.49% | 181 nM |  | 0.064 |  |  |  | 1230 nM | Active | 50.8% | 
22 | COc1ccnc(OCc2cc3n(n2)[C@H](C)CN(c2ccc(F)cc2)C3=O)c1 | -0.18% | 3690 nM |  |  |  |  |  | > 10000 nM | Active | 54.7% | 
23 | C[C@@H]1CN(c2cnccc2F)C(=O)c2cc(COc3ccc(Cl)cn3)nn21 | 1.45% | 482 nM |  | 0.085 |  |  |  | > 30000 nM |  |  | 
24 | C[C@@H]1CN(c2ccc(F)cc2)C(=O)c2cc(COc3ccc(Cl)cn3)nn21 | 1.84% | 605 nM | 2.35 h | 0.034 |  | 29 mL/min/kg | 5.2 L/kg | 2920 nM |  | 81.4% | Active
25 | C[C@@H]1CN(c2ccccc2F)C(=O)c2cc(COc3ccc(F)cn3)nn21 | 1.53% | 162 nM |  | 0.098 |  |  |  | > 10000 nM | Active | 29.1% | 
26 | C[C@@H]1CN(c2ccccc2Cl)C(=O)c2cc(COc3ccc(F)cn3)nn21 | 1.37% | 141 nM |  | 0.054 |  |  |  | 1010 nM | Active | 8.78% | 
27 | Cc1ccc(N2C[C@@H](C)n3nc(COc4ccc(F)cn4)cc3C2=O)cc1 | 1.04% | 269 nM |  |  |  |  |  | > 10000 nM | Active | 54.8% | 
28 | C[C@@H]1CN(c2cc(F)ccc2F)C(=O)c2cc(COc3ccc(F)cn3)nn21 | 2.62% | 123 nM |  | 0.089 |  |  |  | > 10000 nM | Active | 18.8% | 
